As usually defined, the IC50 is the midpoint of a concentration-inhibition curve.

One data set deals with CCRF-CEM. Kind of data set: Cytotoxicity against human CEM cells. It is filed as functional, cell-based.
Data set [1] can be described thus: Cytotoxicity against human Molt4/C8 cells. It is filed as functional, cell-based. The settings on record: MOLT-4.
The test system of the next data set is L1210. In words: Cytotoxicity against mouse L1210 cells. Format: functional, cell-based.
In data set [2] the test system is Mus musculus. Kind of data set: Mortality in mouse at 300 mg/kg, ip after 4 hrs. Format: ADME, organism-based. Details: dose 300 mg/kg, route intraperitoneal. Conditions: in vivo. In short, it runs like this: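 Mice dosed intraperitoneally at 30, 100 and 300 mg/kg; animals observed for death at 0.5 and 4 h after injection as part of a short-term toxicity screen.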

Data set [3] deals with Mus musculus. Kind of data set: Neurotoxicity in mouse at 300 mg/kg, ip after 4 hrs by rotating rod method. It is filed as toxicity, organism-based. Details: dose 300 mg/kg, route intraperitoneal. Conditions: in vivo. The procedure, abridged:
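Intraperitoneal dosing in mice at 30, 100 and 300 mg/kg. Neurological deficit was scored by the rotating rod procedure at 0.5 and 4 h, with observation for other pathological signs. Results were recorded as animals showing neurotoxicity over total animals at each dose.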

Molecules are shown by their SMILES.

For `COc1ccc(/C=C/C(=O)c2ccc(N3C(=O)C=CC3=O)cc2)cc1OC`, the IC50 in the data set with CCRF-CEM turned out to be 220 µM; in data set [1] it was 202 µM; in the data set on L1210 it was 157 µM.

As for `O=C(O)c1ccc(/C=C/C(=O)c2ccc(N3C(=O)C=CC3=O)cc2)cc1`, the IC50 with CCRF-CEM was found to be 133 µM; in data set [1], 178 µM; in the data set with L1210 it was 135 µM. The Activity entry in the data set with Mus musculus [2] and in the data set on Mus musculus [3] was “Toxic” in each case.

Regarding `O=C(/C=C/c1ccc2c(c1)OCO2)c1ccc(N2C(=O)C=CC2=O)cc1`, the IC50 with CCRF-CEM amounted to 258 µM; in data set [1] it was 214 µM; in the data set with L1210 it was 160 µM.

For the molecule `O=C(/C=C/c1ccc(Cl)c(Cl)c1)c1ccc(N2C(=O)C=CC2=O)cc1`, the IC50 in the data set on CCRF-CEM turned out to be 7.7 µM; in data set [1] it was 8.8 µM; with L1210, 6.5 µM.

Take `Cc1ccc(/C=C/C(=O)c2ccc(N3C(=O)C=CC3=O)cc2)cc1`: the figures for the IC50 (in the data set with CCRF-CEM; in data set [1]; with L1210) were 4.1 µM, 2.4 µM and 1.5 µM, respectively.

As to `COc1ccc(/C=C/C(=O)c2ccc(N3C(=O)C=CC3=O)cc2)cc1`, the IC50 in the data set with CCRF-CEM was determined as 8.4 µM; in data set [1], 7.9 µM; in the data set on L1210, 9.8 µM. Further, the Activity result in the data set with Mus musculus [3] was “Non-toxic”.

With `O=C(/C=C/c1ccc([N+](=O)[O-])cc1)c1ccc(N2C(=O)C=CC2=O)cc1`, the IC50 (in the data set with CCRF-CEM; in data set [1]; in the data set with L1210) was above 500 µM each time.

`O=C(/C=C/c1ccc(Cl)cc1)c1ccc(N2C(=O)C=CC2=O)cc1`: the results for the IC50 (with CCRF-CEM; in data set [1]; with L1210) were 7.5 µM, 7.5 µM and 7.3 µM, respectively.

As to `O=C(/C=C/c1ccccc1)c1ccc(N2C(=O)C=CC2=O)cc1`, the IC50 in the data set with CCRF-CEM came to 9.8 µM; in data set [1], 9.5 µM; in the data set on L1210, 8.6 µM.

Values taken from ChEMBL document CHEMBL1140653, “Cytostatic activity of novel 4'-aminochalcone-based imides” (Bioorg Med Chem Lett, 2007).
